XBP1 UPR activ = activators of adaptive arm of unfolded protein response (XBP1); AID 463104; CHO-XBP1 luciferase reporter, IRE1-XBP1 UPR activation, luminescence; percent of tunicamycin response, DMSO as zero; 0.33% of 330,000 active; activation, % at 20 µM;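 active = versus positive control, 20 µM dose yields 30% or more activation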;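 also: 100% = tunicamycin at 10 µg/mL and 0% = DMSO only wells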
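Material: CHO cell line with stable XBP1 luciferase reporter; buffer or medium: F12 medium containing 10% fetal bovine serum; compound: single point, 20 µM final compound, 1% DMSO; incubation: 6 h treatment, 37 °C; measured by: glow luminescence from Steady-Glo reagent; evaluation: activation, % of tunicamycin; control set: tunicamycin high, DMSO low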
CHOP inhibitor = inhibitors of CHOP induction in ER stress response. CHO-K1 CHOP-promoter luciferase, tunicamycin-induced, 15-18 h. AID 2732. inhibition, % at 10 µM. 3.8% of 220,000 active;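 active = compounds that reduced the stress-induced luciferase reporter signal by more than about 70% of percent inhibition, limit read from the data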;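 also: 0% = tunicamycin plus vehicle and 100% = wells without tunicamycin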
UPR CHOP act = apoptotic UPR (CHOP) activation | CHO-CHOP luciferase reporter, luminescence; percent of tunicamycin response over DMSO baseline | activation, % at 10 µM | 0.34% of 330,000 active;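 active = at 10 µM dose, activation of 40% or more, normalized to positive control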;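 also: 100% = tunicamycin at 10 µg/mL and 0% = DMSO alone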
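System: CHO-CHOP luciferase reporter cell line; amount: 500 cells/well; buffer or medium: F12 medium containing 10% fetal bovine serum; incubation: 6 h compound exposure at 37 °C after overnight seeding; measured by: luciferase luminescence after 10 min with Steady-Glo reagent; evaluation: % reporter activation, DMSO baseline versus tunicamycin full activation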
Cardio protect = modulators protecting cardiomyocytes from myocardial damage | H9c2 cardiomyocytes, H2O2 injury protection, ATPLite, 2 h | protection from H2O2 cell death, % at 20 µM | 0.63% of 360,000 active;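 active = compounds giving at least 50% protection of heart cells from peroxide-induced death in the single-dose screen, raw or plate-pattern-corrected value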;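 also: 0% = DMSO wells with peroxide and 100% = DMSO wells without peroxide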
iPSC survival up = enhancers of human iPSC single-cell survival; hiPSC single-cell survival, ATPlite luminescence; 100% = ROCK inhibitor wells, 0% = DMSO; survival enhancement, % at 20 µM; 0.044% of 360,000 active; AID 602274; in the data active = survival enhancement above about 18%;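 also: cells exposed to compounds for 16 hours before the ATP read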
* hit, by the source's call; · = no result given. Only a selection was taken, and hits are over-represented in it overall.

SMILES | XBP1 UPR activ | CHOP inhibitor | UPR CHOP act | Cardio protect | iPSC survival up
NS(=O)(=O)c1ccc(CCNC(=O)c2ccc(C#CC3(O)CCCCC3)cc2)cc1 | -3 | 66 | -2 | 71* | 3
COc1ccc2[nH]c(=O)c(CN(CC3CCCO3)S(=O)(=O)c3ccccc3)cc2c1 (stereo not given) | 1 | 8 | 0 | 31 | 0
Cc1cc(Nc2ccccc2)n(-c2ccccc2)n1 | 2 | 30 | -2 | 5 | -1
CCOC(=O)N1CCC(n2c(SCC(=O)N3CCC(C)CC3)nc3ccccc3c2=O)CC1 | -3 | 5 | 2 | 67* | 0
Cc1cc(C)c(C)c(S(=O)(=O)N2CCN(C(=O)CCc3nc4ccccc4c(=O)[nH]3)CC2)c1C | -3 | · | 0 | 70* | 0
CCOC(=O)c1cc(CC)sc1NC(=O)CCC(=O)O | -2 | -11 | -1 | 11 | 2
CCN1C(=O)C(CC(=O)NCCc2ccccc2)N(NC(=O)c2ccc(Br)cc2)C1=S (stereo not given) | · | · | · | 4 | 0
CCN1C(=N)N(c2ccccc2)C(=O)C(CC)(CC)C1=O | · | · | · | 5 | 1
COc1coc(C(O)CN)cc1=O (stereo not given) | -1 | -4 | 1 | -3 | -1
CCCc1nc2cc(C)c(Br)c(C)n2c1Cc1ccccc1OC | · | · | · | · | -1
Cc1ccc(C)c(NS(=O)(=O)c2ccc(NC(=O)CSc3ccc(Cl)cc3)cc2)c1 | 2 | 94* | 1 | -7 | 0
O=C(Nc1cccc(-c2nc3ncccc3o2)c1)c1cc2ccccc2o1 | -1 | 20 | -1 | 27 | 3
O=C(Nc1nc2ccc(F)cc2s1)C1=COCCO1 | -8 | · | -6 | -14 | -1
O=C(N/N=C/c1ccccn1)c1cccs1 | 0 | 6 | 4 | 56* | 0
Cc1ccc(NC(=O)NC2=N/C(=C(/C#N)C(=O)N3CCCC3)c3ccccc32)cc1 | 4 | · | 8 | 70* | -1
O=C(NNC(=O)c1cccc(S(=O)(=O)Nc2ccccc2F)c1)c1ccncc1 | · | · | · | 1 | 7
Cc1ccccc1NS(=O)(=O)c1ccc(NC(=O)CSCc2ccc(Br)cc2)cc1 | -6 | 80* | 2 | -20 | -2
CCc1nc2c(OCc3c(C)noc3C)cccn2c1N(C=O)Cc1ccc(OC)cc1 | · | · | · | -2 | -2
CCCNC(=O)c1cc(C2CCCCN2C(=O)c2cc(C(C)(C)C)nn2C)on1 (stereo not given) | · | · | · | -11 | 0
COc1cccc(-c2ccc(C#N)c(OC(=O)c3ccc(Cl)cc3)n2)c1 | -8 | 80* | -1 | -3 | -1
O=C(CN1CCCCC1)Nc1nc(-c2ccc(F)c(F)c2)cs1 | 5 | · | 3 | 55* | 1
COc1ccc(Br)cc1C(=O)N/N=C/c1ccc([N+](=O)[O-])cc1 | 5 | 100* | -1 | -14 | -1
COc1ccc(-c2oc(=O)c3cc(OC)c(OC)cc3c2C#CCCO)cc1 | 4 | · | 1 | 66* | 0
CCc1c(C)nc2ncnn2c1NCCc1ccc(Cl)cc1 | 3 | 71* | 1 | -13 | 0
CC(=O)Nc1sc(N/N=C\c2cccc(Cl)c2)nc1-c1cccs1 | 0 | 96* | 3 | -8 | 0
SMILES | XBP1 UPR activ | CHOP inhibitor | UPR CHOP act | Cardio protect | iPSC survival up
COCCOc1ccc(C(F)(F)F)cc1NC(=O)COC(=O)c1ccc(N2CCCC2=O)cc1 | -2 | · | 0 | -4 | 2
O=C(CN1CCCC1c1ccc2c(c1)OCCO2)NC(=O)Nc1ccccc1 (stereo not given) | -4 | · | 1 | -1 | 0
O=C(CS(=O)c1ccccc1[N+](=O)[O-])Oc1ccc(Br)cc1 (stereo not given) | -1 | 26 | -1 | -6 | 14
CCCCn1nnnc1C(c1ccccc1)N1CCN(c2ccc(C)cc2)CC1 (stereo not given) | · | · | · | · | 0
CC[N+]1=C(C)C(C)(C)c2cc(C)ccc21 | 2 | 74* | 0 | -19 | -1
CCOc1ccc(-c2cc(NC(=O)Cn3ncc4c3-c3ccccc3OC4)on2)cc1OCC | -2 | 100* | 0 | 0 | 0
CCc1ccc(C(=O)CSc2nc3ccccc3c(=O)[nH]2)cc1 | -3 | 95* | -2 | 17 | 2
FC(F)Oc1ccc(/C=N/NC(=S)Nc2cc(C(F)(F)F)ccc2Cl)cc1 | -1 | 76* | 0 | -4 | 0
CCCCC(CCCC)=N/N=C/c1c(O)n(CC)c2cc(C3=NNC(=O)CC3)ccc12 | 1 | 41 | 4 | 19 | -2
COc1ccc(/C=C(/C(=O)Nc2ccccc2C(=O)NC(C)C)c2ccccc2)cc1 | 1 | 74* | 0 | 2 | -1
O=C(Nc1ccc(Cl)c(Cl)c1)Nc1ccc(N2CCCC2)c(S(=O)(=O)Nc2ccccc2Cl)c1 | 5 | 79* | 19 | -18 | 2
O=C(Nc1ccccc1)C1Cc2ccccc2CN1C(=O)c1ccco1 (stereo not given) | 2 | 15 | 4 | 1 | 0
O=C(NC(NC(=S)Nc1cccc(Cl)c1)C(Cl)(Cl)Cl)OCc1ccccc1 (stereo not given) | 6 | 109* | -2 | -18 | -2
CC(C)COC(=O)N1CCCCC1c1cc(C(=O)NCc2ccc(F)cc2)no1 (stereo not given) | · | · | · | -4 | 2
Cc1ccc(Oc2nc3c(c(=O)n(Cc4ccccc4F)c(=O)n3C)n2C)cc1 | 1 | 94* | 1 | -1 | 0
O=C(Nc1nnc([C@H]2C[C@H](O)[C@@H](CO)O2)s1)c1ccc(Oc2ccccc2)cc1 | · | · | · | -1 | 3
COc1ccc(C)cc1NC(=O)COC(=O)c1c(-c2ccccc2)noc1C | · | · | · | 4 | 2
Cc1cc(S(=O)(=O)NCC(c2ccccc2)c2ccccc2)ccc1-n1cnnn1 | -4 | 70* | -1 | -6 | 1
COc1cc(NC(=O)c2cc3ccccc3cc2OC)ccc1NC(=O)c1cccs1 | -5 | · | 3 | 63* | 0
CCn1c(-c2cc(-c3ccc(C)c(C)c3)nc3ccccc23)n[nH]c1=S | 1 | 76* | 1 | · | ·
CC(=O)c1cccc(NS(=O)(=O)c2ccc(N/C=C/C(=O)c3ccc(F)cc3)cc2)c1 | -1 | 83* | 3 | -29 | 1
O=C(CN1CC(c2ccccc2)CC1=O)N/N=C/c1cc(Br)ccc1O (stereo not given) | 0 | 53 | 1 | 57* | -1
CCOC(=O)NC(=O)CSc1nc2ccccc2[nH]1 | 0 | 1 | 1 | -2 | -2
CN1CCc2cc(Cl)c(O)cc2[C@@H](c2ccccc2)C1 | -5 | 4 | 1 | 24 | 2
COC(=O)c1cn(N(C)c2ncc(C(F)(F)F)cc2Cl)c(=O)c2ccccc12 | 1 | -53 | -3 | -3 | 4
COc1cc(-c2cc(C(=O)Nc3ccccc3N3CCOCC3)c3ccccc3n2)cc(OC)c1OC | 1 | 25 | -1 | 89* | -2

Screening results: PubChem BioAssay, several laboratories
